Assay results collected from several papers.
Lines come from different studies, so protocols differ.
MTOR: Serine/threonine-protein kinase mTOR (MTOR, Homo sapiens, UniProt P42345)
AGTR1: Type-1 angiotensin II receptor (AGTR1, Homo sapiens, UniProt P30556)
NPY1R: Neuropeptide Y receptor type 1 (NPY1R, Homo sapiens, UniProt P25929)
BACE1: Beta-secretase 1 (BACE1, Homo sapiens, UniProt P56817)
Transmembrane protease serine 6: Transmembrane protease serine 6 (Homo sapiens, UniProt Q8IU80)

Compound | target | test | conditions | inhibition [%]
C#Cc1n[nH]c2c(-c3cn([C@@H](C)c4ccccc4)c(=O)[nH]c3=O)cc(F)cc12 | MTOR | enzyme activity, inhibitor | 0.1 µM | 6.8
CN(CCN1CCC(OC(=O)Nc2ccccc2-c2ccccc2)CC1)C(=O)c1ccc(CN2CCC(C(N)=O)CC2)cc1 | Vasopressin V2 receptor (AVPR2, Homo sapiens, UniProt P30518) | ligand displacement, radioligand | 1 µM | -7
CC(C)C(CC(=O)NO)N=[N+]=[N-] (stereo not drawn) | Endoplasmic reticulum aminopeptidase 2 (ERAP2, Homo sapiens, UniProt Q6P179) | enzyme activity, inhibitor, fluorescence | 300 µM | 5
COCc1c(-c2cc3cc(C)cc(OC)c3s2)c2c(N)ncnn2c1CN1CCNC(=O)C1 | AGTR1 | ligand displacement, radioligand | 10 µM | 9
COc1cc(Nc2ncc(F)c(Nc3ccc4c(n3)NC(=O)C(C)(C)O4)n2)cc(OC)c1OC | Serine/threonine-protein kinase TAO1 (TAOK1, Homo sapiens, UniProt Q7L7X3) | binding | 10 µM | 92
Cn1cc(-c2cccc(N3CCc4c(sc5c4CC(C)(C)C5)C3=O)c2CO)cc(Nc2ccncn2)c1=O | Protein kinase C delta type (PRKCD, Homo sapiens, UniProt Q05655) | enzyme activity, inhibitor | 1 µM | 1
CC(C)N1CCC[C@H]1CNC(=O)c1cn(C2CCCC2)c(=O)c2c1c1ccccc1n2C | NPY1R | ligand displacement, radioligand | 10 µM | 5
C[C@H](C(=O)N[C@H]1COc2ccccc2[C@@H]1S(C)(=O)=O)c1ccc(F)cc1 | AGTR1 | cell-free assay | 10 µM | -6
Cc1ncc(C)n2nc(/C=C/c3nc(N4CCCC4)cc(N4CCOCC4)n3)nc12 | BACE1 | enzyme activity, inhibitor | 10 µM | 4
O=C(Nc1cccnn1)N1CCN([C@@H]2CCOc3cc(C(F)(F)F)ccc32)CC1 | BACE1 | enzyme activity, inhibitor | 20 µM | 3
OC[C@@]12C[C@@H]1[C@@H](n1cnc3c(NC(C4CCCC4)C4CCCC4)nc(Cl)cc31)[C@H](O)[C@@H]2O | Adenosine receptor A3 (ADORA3, Homo sapiens, UniProt P0DMS8) | ligand displacement, radioligand | 10 µM | 35
COc1ccc(S(=O)(=O)N2CCCCC2)cc1C | AGTR1 | ligand displacement, radioligand | 10 µM | < 30
c1ccc(C(NCCNC(c2ccccc2)c2ccccc2)c2ccccc2)cc1 | AGTR1 | cell-free assay | 10 µM | 40
CCCCCCCCCCCC(=O)OC[C@@H](COP(=O)(O)OCCNC(=O)c1ccc(Cn2c(=O)[nH]c3c(N)nc(OCCOC)nc32)cc1)OC(=O)CCCCCCCCCCC | NPY1R | ligand displacement, radioligand | 10 µM | 11
Clc1ccc2c(C3CCN(CCc4c[nH]c5ccccc45)CC3)c[nH]c2c1 | Neuronal acetylcholine receptor; alpha4/beta2 (Homo sapiens, UniProt P17787+P43681) | ligand displacement, radioligand | 10 µM | 3
Cn1cc(-c2cc(F)cc(N3CCn4c(cc5c4CCCC5)C3=O)c2CO)cc(Nc2ccc(N3CCN(C4COC4)CC3)cn2)c1=O | MTOR | enzyme activity, inhibitor | 0.1 µM | 2
Cc1ccc2nc(N3C(=O)C(O)=C(C(=O)OC(C)(C)C)C3c3ccc(-c4ccc(Cl)cc4)o3)sc2c1 (stereo not drawn) | UDP-N-acetylenolpyruvoylglucosamine reductase (murB, Escherichia coli K-12, UniProt P08373) | enzyme activity, inhibitor | 20 µM | 46
C[C@@H]1CCCN1CCCCOc1ccc2occc(=O)c2c1 | Transmembrane protease serine 6 | enzyme activity, inhibitor, fluorescence | 10 µM | 10
C#Cc1n[nH]c2c(-c3cn(C(C)c4ccccn4)c(=O)[nH]c3=O)cc(F)cc12 (stereo not drawn) | MTOR | enzyme activity, inhibitor | 1 µM | -1.6
CN1CCN(CCCCOc2ccc3occc(=O)c3c2)CC1 | Transmembrane protease serine 6 | enzyme activity, inhibitor, fluorescence | 10 µM | 11
CCN(CC)CCCC[C@H](NC(=O)[C@H](CC(C)C)NC(=O)[C@H](C)NC(=O)[C@H](Cc1ccccc1)NC(=O)c1ccc(C(C)(C)C)cc1)C(=O)N[C@@H](CO)C(=O)OC | AGTR1 | ligand displacement, radioligand | 10 µM | -4
